Assay results: ChEMBL document CHEMBL1128436, “Synthesis and biological evaluation of a new series of sterols as potential hypocholesterolemic agents” (1995)
Values belong to the compound of their own block, whether it stands above or below them. Activity calls are given as the source filed them. The calls are words filed in the database; no cut-off is given here.

Tests used:
[1] = biological target: Low-density lipoprotein receptor (Homo sapiens) (UniProt P01130); test: Capability of derepressing the transcription of human Low density lipoprotein receptor promoter in the presence of 25-hydroxycholesterol in CHO cells by luciferase assay; assay type: cell-based
Outline: (§1)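 Stably transfected CHO clone S27/B30 (LDL receptor promoter fused to firefly luciferase), grown to confluence (2-3 days, 37 °C, 5% CO2). Then 24 h in serum-free assay medium (DMEM/Ham's F-12 3:1, 0.5% bovine albumin) with 25-hydroxycholesterol 0.5 μg/mL plus compound at 0.30-20 μg/mL from ethanol stock, triplicate wells. Lysate luciferase peak light per μg protein (Coomassie). EC30 = concentration giving 30% rise over control. MA = % specific induction at 20 μg/mL.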

[2] = biological target: Low-density lipoprotein receptor (Homo sapiens) (UniProt P01130); test: Capability of derepressing the transcription of Low density lipoprotein receptor promoter in the presence of 25-hydroxycholesterol in CHO cells measured as maximum activity at 20 ug/mL; assay type: cell-based; outline: as §1
[3] = system: CHO; test: Capability of derepressing the transcription of SV40 promoter in CHO cells by luciferase assay; NA= Not active within the test range 0-20 ug/mL; assay type: functional, cell-based; conditions: Cricetulus griseus
Outline: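 Counter-screen in CHO clone SV40/LN9, with luciferase driven by the SV40 promoter. Confluent monolayers were given compound at 0.30-20 μg/mL for 24 h in serum-free albumin assay medium, triplicate wells. Lysates were read for luciferase peak luminescence, normalized to lysate protein.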

[4] = biological target: Low-density lipoprotein receptor (Homo sapiens) (UniProt P01130); test: Capability of derepressing the transcription of human Low density lipoprotein receptor promoter in the presence of 25-hydroxycholesterol in CHO cells by luciferase assay; NA= Not active within the test range 0-20 ug/mL; assay type: cell-based; outline: as §1
[5] = system: Cricetinae gen. sp.; test: Total serum cholesterol level with relative to the control value (366(24)) in hamsters at a dose of 0.2% of diet for 1 week; assay type: functional, Cricetulus griseus
[6] = species: Mesocricetus auratus; test: Serum cholesterol level change relative to the control value (366(24)) in hamsters at a dose of 0.2% of diet for 1 week

Low-density lipoprotein receptor (Homo sapiens), sequence (P01130 whole entry, the tested form may be a part): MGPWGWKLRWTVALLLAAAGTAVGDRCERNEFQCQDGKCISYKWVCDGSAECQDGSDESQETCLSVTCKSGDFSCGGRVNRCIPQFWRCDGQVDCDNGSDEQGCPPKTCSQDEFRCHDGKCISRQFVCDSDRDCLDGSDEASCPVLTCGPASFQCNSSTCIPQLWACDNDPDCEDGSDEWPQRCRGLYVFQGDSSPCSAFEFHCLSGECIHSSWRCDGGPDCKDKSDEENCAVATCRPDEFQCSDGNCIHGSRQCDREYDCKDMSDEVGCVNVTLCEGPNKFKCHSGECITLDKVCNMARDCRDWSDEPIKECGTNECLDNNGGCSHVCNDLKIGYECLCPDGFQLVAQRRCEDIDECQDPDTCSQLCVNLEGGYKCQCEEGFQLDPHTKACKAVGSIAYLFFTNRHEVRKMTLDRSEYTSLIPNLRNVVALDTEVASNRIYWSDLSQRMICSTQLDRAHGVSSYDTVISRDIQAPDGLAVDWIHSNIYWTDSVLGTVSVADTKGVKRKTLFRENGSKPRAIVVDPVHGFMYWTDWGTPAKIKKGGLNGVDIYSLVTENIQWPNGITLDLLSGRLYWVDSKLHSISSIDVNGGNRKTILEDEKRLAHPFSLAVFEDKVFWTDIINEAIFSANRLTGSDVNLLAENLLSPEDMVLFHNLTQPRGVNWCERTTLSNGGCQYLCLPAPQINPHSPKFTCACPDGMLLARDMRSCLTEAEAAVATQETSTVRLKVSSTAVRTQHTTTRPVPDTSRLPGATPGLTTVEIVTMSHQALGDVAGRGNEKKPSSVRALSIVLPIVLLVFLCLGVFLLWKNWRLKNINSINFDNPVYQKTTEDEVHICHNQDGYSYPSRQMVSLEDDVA

- EC30 [4]: inactive
Structure (SMILES): C=CC[C@H]1[C@H](O)CC[C@@]2(C)[C@@H]1CC[C@@H]1[C@@H]2CC[C@]2(C)[C@@H]([C@H](C)CCCC(C)C)CC[C@@H]12

- EC30 [1]: 42 µM
- MA [2]: 63%
Structure (SMILES): CC(C)CCC[C@@H](C)[C@H]1CC[C@H]2[C@@H]3CCC4[C@H](Cc5ccc(Cl)cc5)[C@H](O)CC[C@]4(C)[C@H]3CC[C@]12C (stereo not given in full)
- Activity [3]: inactive

- EC30 [4]: inactive
Structure (SMILES): Cc1cccc(C[C@H]2C3CC[C@H]4[C@@H]5CC[C@H]([C@H](C)CCCC(C)C)[C@@]5(C)CC[C@@H]4[C@@]3(C)CC[C@H]2O)c1 (stereo not given in full)

- EC30 [4]: inactive
Structure (SMILES): CC(C)CCC[C@@H](C)[C@H]1CC[C@H]2[C@@H]3CCC4[C@H](Cc5ccc(C=O)cc5)[C@H](O)CC[C@]4(C)[C@H]3CC[C@]12C (stereo not given in full)

- EC30 [4]: inactive
Structure (SMILES): C=C(Cl)C[C@H]1C2CC[C@H]3[C@@H]4CC[C@H]([C@H](C)CCCC(C)C)[C@@]4(C)CC[C@@H]3[C@@]2(C)CC[C@@H]1O (stereo not given in full)

- EC30 [1]: 3.2 µM
- MA [2]: 131%
Structure (SMILES): C=C(Br)C[C@H]1C2CC[C@H]3[C@@H]4CC[C@H]([C@H](C)CCCC(C)C)[C@@]4(C)CC[C@@H]3[C@@]2(C)CC[C@H]1O (stereo not given in full)
- Activity [3]: inactive

- EC30 [4]: inactive
Structure (SMILES): C#CC[C@H]1C2CC[C@H]3[C@@H]4CC[C@H]([C@H](C)CCCC(C)C)[C@@]4(C)CC[C@@H]3[C@@]2(C)CC[C@H]1O (stereo not given in full)

- EC30 [4]: inactive
Structure (SMILES): CC(C)CCC[C@@H](C)[C@H]1CC[C@H]2[C@@H]3CCC4[C@H](Cc5cccc(F)c5F)[C@H](O)CC[C@]4(C)[C@H]3CC[C@]12C (stereo not given in full)

- EC30 [4]: inactive
Structure (SMILES): CC(C)CCC[C@@H](C)[C@H]1CC[C@H]2[C@@H]3CCC4[C@H](Cc5cccc(F)c5)[C@H](O)CC[C@]4(C)[C@H]3CC[C@]12C (stereo not given in full)

- EC30 [4]: inactive
Structure (SMILES): CC(C)CCC[C@@H](C)[C@H]1CC[C@H]2[C@@H]3CCC4[C@H](Cc5ccc(Cl)c(Cl)c5)[C@H](O)CC[C@]4(C)[C@H]3CC[C@]12C (stereo not given in full)

- EC30 [4]: inactive
Structure (SMILES): CC(C)CCC[C@@H](C)[C@H]1CC[C@H]2[C@@H]3CCC4[C@H](Cc5ccc(C(=O)O)cc5)[C@H](O)CC[C@]4(C)[C@H]3CC[C@]12C (stereo not given in full)

- EC30 [4]: inactive
Structure (SMILES): CC(C)CCC[C@@H](C)[C@H]1CC[C@H]2[C@@H]3CCC4[C@H](Cc5ccc(CO)cc5)[C@H](O)CC[C@]4(C)[C@H]3CC[C@]12C (stereo not given in full)

- EC30 [4]: inactive
Structure (SMILES): COc1ccc(C[C@H]2C3CC[C@H]4[C@@H]5CC[C@H]([C@H](C)CCCC(C)C)[C@@]5(C)CC[C@@H]4[C@@]3(C)CC[C@H]2O)cc1 (stereo not given in full)

- MA [4]: inactive
Structure (SMILES): CC(C)CCC[C@@H](C)[C@H]1CC[C@H]2[C@@H]3CCC4[C@H](Cc5cccc(I)c5)[C@H](O)CC[C@]4(C)[C@H]3CC[C@]12C (stereo not given in full)

- EC30 [1]: 14 µM
- MA [2]: 48%
Structure (SMILES): COC(=O)c1ccc(C[C@H]2C3CC[C@H]4[C@@H]5CC[C@H]([C@H](C)CCCC(C)C)[C@@]5(C)CC[C@@H]4[C@@]3(C)CC[C@H]2O)cc1 (stereo not given in full)
- Activity [3]: inactive

- EC30 [4]: inactive
Structure (SMILES): CC(C)CCC[C@@H](C)[C@H]1CC[C@H]2[C@@H]3CCC4[C@H](Cc5ccc(F)cc5F)[C@H](O)CC[C@]4(C)[C@H]3CC[C@]12C (stereo not given in full)

- EC30 [4]: inactive
Structure (SMILES): CC(C)CCC[C@@H](C)[C@H]1CC[C@H]2[C@@H]3CCC4[C@H](Cc5ccccc5F)[C@H](O)CC[C@]4(C)[C@H]3CC[C@]12C (stereo not given in full)

- EC30 [4]: inactive
Structure (SMILES): C=CC[C@@H]1[C@H]2CC[C@@H]3[C@H](CC[C@]4(C)[C@@H]([C@H](C)CCCC(C)C)CC[C@@H]34)[C@@]2(C)CC[C@@H]1O

- EC30 [1]: 12 µM
- MA [2]: 58%
Structure (SMILES): CC(C)CCC[C@@H](C)[C@H]1CC[C@H]2[C@@H]3CCC4[C@H](Cc5ccc(C(F)(F)F)cc5)[C@H](O)CC[C@]4(C)[C@H]3CC[C@]12C (stereo not given in full)
- Activity [3]: inactive

- EC30 [1]: 9.9 µM
- MA [2]: 55%
Structure (SMILES): CC(C)CCC[C@@H](C)[C@H]1CC[C@H]2[C@@H]3CCC4[C@H](Cc5ccc(C#N)cc5)[C@H](O)CC[C@]4(C)[C@H]3CC[C@]12C (stereo not given in full)
- Activity [3]: inactive

More lines, now with the values behind:

Structure (SMILES): C=CC[C@H]1C2CC[C@H]3[C@@H]4CC[C@H]([C@H](C)CCCC(C)(C)O)[C@@]4(C)CC[C@@H]3[C@@]2(C)CC[C@H]1O (stereo not given in full)
- EC30 [1]: 9.4 µM
- MA [2]: 111%

Structure (SMILES): C=C(C)C[C@H]1C2CC[C@H]3[C@@H]4CC[C@H]([C@H](C)CCCC(C)C)[C@@]4(C)CC[C@@H]3[C@@]2(C)CC[C@H]1O (stereo not given in full)
- Activity [3]: inactive
- EC30 [1]: 2.8 µM
- MA [2]: 124%

Structure (SMILES): C=CC[C@@H]1C[C@@]2(C)C(CC[C@H]3[C@@H]4CC[C@H]([C@H](C)CCCC(C)C)[C@@]4(C)CC[C@@H]32)[C@H](CC=C)[C@@H]1O (stereo not given in full)
- EC30 [4]: inactive

Structure (SMILES): CC(C)CCC[C@@H](C)[C@H]1CC[C@H]2[C@@H]3CC[C@H]4[C@H](Cc5ccccc5)C(=O)CC[C@]4(C)[C@H]3CC[C@]12C
- Total cholesterol [5]: 312 mg/dL
- Relative change [6]: -15%

Structure (SMILES): C/C=C\C[C@H]1C2CC[C@H]3[C@@H]4CC[C@H]([C@H](C)CCCC(C)C)[C@@]4(C)CC[C@@H]3[C@@]2(C)CC[C@H]1O (stereo not given in full)
- Activity [3]: inactive
- EC30 [1]: 26 µM
- MA [2]: 72%

Structure (SMILES): CC(C)CCC[C@@H](C)[C@H]1CC[C@H]2[C@@H]3CCC4[C@H](C/C=C/CO)[C@H](O)CC[C@]4(C)[C@H]3CC[C@]12C (stereo not given in full)
- EC30 [4]: inactive

Structure (SMILES): CC(C)CCC[C@@H](C)[C@H]1CC[C@H]2[C@@H]3CCC4[C@H](Cc5ccc(OCc6ccccc6)cc5)[C@H](O)CC[C@]4(C)[C@H]3CC[C@]12C (stereo not given in full)
- EC30 [4]: inactive

Structure (SMILES): CC(C)CCC[C@@H](C)[C@H]1CC[C@H]2[C@@H]3CC[C@H]4CC(=O)CC[C@]4(C)[C@H]3CC[C@]12C
- EC30 [4]: inactive

Structure (SMILES): C=C[C@H]1C2CC[C@H]3[C@@H]4CC[C@H]([C@H](C)CCCC(C)C)[C@@]4(C)CC[C@@H]3[C@@]2(C)CC[C@H]1O (stereo not given in full)
- EC30 [4]: inactive

Structure (SMILES): C=CC[C@@H]1C[C@H]2[C@@H]3CC[C@H]([C@H](C)CCCC(C)C)[C@@]3(C)CC[C@@H]2[C@@]2(C)CC[C@@H](O)CC12 (stereo not given in full)
- EC30 [4]: inactive

Structure (SMILES): CC(C)CCC[C@@H](C)[C@H]1CC[C@H]2[C@@H]3CCC4[C@H](C/C=C/c5ccccc5)[C@H](O)CC[C@]4(C)[C@H]3CC[C@]12C (stereo not given in full)
- EC30 [4]: inactive

Structure (SMILES): CCCC[C@H]1C2CC[C@H]3[C@@H]4CC[C@H]([C@H](C)CCCC(C)C)[C@@]4(C)CC[C@@H]3[C@@]2(C)CC[C@H]1O (stereo not given in full)
- Activity [3]: inactive
- EC30 [1]: 20 µM
- MA [2]: 88%

Structure (SMILES): CC/C=C/C[C@H]1C2CC[C@H]3[C@@H]4CC[C@H]([C@H](C)CCCC(C)C)[C@@]4(C)CC[C@@H]3[C@@]2(C)CC[C@H]1O (stereo not given in full)
- EC30 [4]: inactive

Structure (SMILES): C/C=C(\C)C[C@H]1C2CC[C@H]3[C@@H]4CC[C@H]([C@H](C)CCCC(C)C)[C@@]4(C)CC[C@@H]3[C@@]2(C)CC[C@H]1O (stereo not given in full)
- Activity [3]: inactive
- EC30 [1]: 18 µM
- MA [2]: 72%

Structure (SMILES): C=CC[C@@H]1C(=O)CC[C@]2(C)[C@H]3CC[C@]4(C)[C@@H]([C@H](C)CCCC(C)C)CC[C@H]4[C@@H]3CC[C@@H]12
- EC30 [4]: inactive
- Total cholesterol [5]: 267 mg/dL
- Relative change [6]: -27%

Structure (SMILES): C=CC[C@H]1C[C@H]2[C@@H]3CC[C@H]([C@H](C)CCCC(C)C)[C@@]3(C)CC[C@@H]2[C@@]2(C)CC[C@@H](O)CC12 (stereo not given in full)
- EC30 [4]: inactive

Structure (SMILES): C=CC[C@@H]1C[C@@]2(C)C(CC[C@H]3[C@@H]4CC[C@H]([C@H](C)CCCC(C)C)[C@@]4(C)CC[C@@H]32)C[C@H]1O (stereo not given in full)
- EC30 [4]: inactive

Structure (SMILES): CC(C)=CC[C@H]1C2CC[C@H]3[C@@H]4CC[C@H]([C@H](C)CCCC(C)C)[C@@]4(C)CC[C@@H]3[C@@]2(C)CC[C@H]1O (stereo not given in full)
- EC30 [4]: inactive
